Assay results taken from ChEMBL document CHEMBL4325889, “Natural products hybrids: 3,5,4'-Trimethoxystilbene-5,6,7-trimethoxyflavone chimeric analogs as potential cytotoxic agents against diverse human cancer cells” (Eur J Med Chem, 2019).

Experiments:
Type in all cases: functional
[1] = tested on: CCRF-CEM; assay: Growth inhibition of human CCRF-CEM cells at 10 uM after 48 hrs by SRB assay relative to control; settings: read-out: GI
Outline: (§1)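 Screened at the National Cancer Institute by the standard NCI protocol using the sulforhodamine B assay, which measures cellular protein. Single dose of 10 µM. Result is percent growth inhibition; values above 100% mean cell number fell below the initial population. Values are the average of duplicates.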

[2] = tested on: HL-60(TB); assay: Growth inhibition of human HL-60(TB) cells at 10 uM after 48 hrs by SRB assay relative to control; settings: HL-60, 48 h, read-out: GI
Outline: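 Run at NCI under its standard single-dose protocol against a leukemia cell panel. Cells were exposed to 10 µM; growth was read by sulforhodamine B staining of cellular protein and expressed as % growth inhibition versus untreated control. Values above 100% mean the cell population fell below the starting count (cytocidal). Each value is the average of duplicates.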

[3] = tested on: K562; assay: Growth inhibition of human K562 cells at 10 uM after 48 hrs by SRB assay relative to control; settings: K562, 48 h, read-out: GI; outline: as §1
[4] = tested on: RPMI-8226; assay: Growth inhibition of human RPMI8226 cells at 10 uM after 48 hrs by SRB assay relative to control; settings: RPMI-8226, 48 h, read-out: GI; outline: as §1
[5] = tested on: HOP-62; assay: Growth inhibition of human HOP62 cells at 10 uM after 48 hrs by SRB assay relative to control; settings: HOP-62, 48 h, read-out: GI; outline: as §1
[6] = tested on: HOP-92; assay: Growth inhibition of human HOP92 cells at 10 uM after 48 hrs by SRB assay relative to control; settings: HOP-92, 48 h, read-out: GI; outline: as §1
[7] = tested on: NCI-H23; assay: Growth inhibition of human NCI-H23 cells at 10 uM after 48 hrs by SRB assay relative to control; settings: NCI-H23, 48 h, read-out: GI; outline: as §1
[8] = tested on: NCI-H322M; assay: Growth inhibition of human NCI-H322M cells at 10 uM after 48 hrs by SRB assay relative to control; settings: read-out: GI; outline: as §1
[9] = tested on: COLO 205; assay: Growth inhibition of human COLO205 cells at 10 uM after 48 hrs by SRB assay relative to control; settings: COLO 205, 48 h, read-out: GI; outline: as §1
[10] = tested on: HCC 2998; assay: Growth inhibition of human HCC2998 cells at 10 uM after 48 hrs by SRB assay relative to control; settings: HCC 2998, 48 h, read-out: GI; outline: as §1
[11] = tested on: HCT-116; assay: Growth inhibition of human HCT116 cells at 10 uM after 48 hrs by SRB assay relative to control; settings: HCT-116, 48 h, read-out: GI; outline: as §1
[12] = tested on: HT-29; assay: Growth inhibition of human HT-29 cells at 10 uM after 48 hrs by SRB assay relative to control; settings: HT-29, 48 h, read-out: GI; outline: as §1
[13] = tested on: SF-295; assay: Growth inhibition of human SF295 cells at 10 uM after 48 hrs by SRB assay relative to control; settings: SF-295, 48 h, read-out: GI; outline: as §1
[14] = tested on: SF-539; assay: Growth inhibition of human SF539 cells at 10 uM after 48 hrs by SRB assay relative to control; settings: SF-539, 48 h, read-out: GI; outline: as §1
[15] = tested on: SNB-19; assay: Growth inhibition of human SNB19 cells at 10 uM after 48 hrs by SRB assay relative to control; settings: SNB-19, 48 h, read-out: GI
Outline: (§2)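 NCI screen against its human cancer cell line panel by the standard NCI protocol, SRB protein stain. Single dose of 10 μM. Percent growth inhibition versus control; values above 100% mean the cell population fell below the starting number. Each value is the mean of duplicates.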

[16] = tested on: SNB-75; assay: Growth inhibition of human SNB75 cells at 10 uM after 48 hrs by SRB assay relative to control; settings: SNB-75, 48 h, read-out: GI; outline: as §2
[17] = tested on: U-251; assay: Growth inhibition of human U251 cells at 10 uM after 48 hrs by SRB assay relative to control; settings: U-251, 48 h, read-out: GI; outline: as §2
[18] = tested on: Malme-3M; assay: Growth inhibition of human MALME-3M cells at 10 uM after 48 hrs by SRB assay relative to control; settings: read-out: GI; outline: as §1
[19] = tested on: MDA-MB-435; assay: Growth inhibition of human MDA-MB-435 cells at 10 uM after 48 hrs by SRB assay relative to control; settings: MDA-MB-435, 48 h, read-out: GI; outline: as §1
[20] = tested on: SK-MEL-28; assay: Growth inhibition of human SK-MEL-28 cells at 10 uM after 48 hrs by SRB assay relative to control; settings: SK-MEL-28, 48 h, read-out: GI; outline: as §1
[21] = tested on: SK-MEL-5; assay: Growth inhibition of human SK-MEL-5 cells at 10 uM after 48 hrs by SRB assay relative to control; settings: SK-MEL-5, 48 h, read-out: GI; outline: as §1
[22] = tested on: UACC-257; assay: Growth inhibition of human UACC257 cells at 10 uM after 48 hrs by SRB assay relative to control; settings: UACC-257, 48 h, read-out: GI; outline: as §2
[23] = tested on: UACC-62; assay: Growth inhibition of human UACC62 cells at 10 uM after 48 hrs by SRB assay relative to control; settings: UACC-62, 48 h, read-out: GI; outline: as §2
[24] = tested on: IGROV-1; assay: Growth inhibition of human IGROV1 cells at 10 uM after 48 hrs by SRB assay relative to control; settings: IGROV-1, 48 h, read-out: GI; outline: as §1
[25] = tested on: OVCAR-3; assay: Growth inhibition of human OVCAR3 cells at 10 uM after 48 hrs by SRB assay relative to control; settings: OVCAR-3, 48 h, read-out: GI; outline: as §1
[26] = tested on: OVCAR-4; assay: Growth inhibition of human OVCAR4 cells at 10 uM after 48 hrs by SRB assay relative to control; settings: OVCAR-4, 48 h, read-out: GI; outline: as §1
[27] = tested on: NCI/ADR-RES; assay: Growth inhibition of human NCI/ADR-RES cells at 10 uM after 48 hrs by SRB assay relative to control; settings: read-out: GI; outline: as §1
[28] = tested on: CAKI-1; assay: Growth inhibition of human Caki1 cells at 10 uM after 48 hrs by SRB assay relative to control; settings: CAKI-1, 48 h, read-out: GI; outline: as §1
[29] = tested on: SN12C; assay: Growth inhibition of human SN12C cells at 10 uM after 48 hrs by SRB assay relative to control; settings: read-out: GI; outline: as §1
[30] = tested on: UO-31; assay: Growth inhibition of human UO31 cells at 10 uM after 48 hrs by SRB assay relative to control; settings: UO-31, 48 h, read-out: GI; outline: as §2
[31] = tested on: DU-145; assay: Growth inhibition of human DU145 cells at 10 uM after 48 hrs by SRB assay relative to control; settings: DU-145, 48 h, read-out: GI; outline: as §1
[32] = tested on: MCF7; assay: Growth inhibition of human MCF7 cells at 10 uM after 48 hrs by SRB assay relative to control; settings: MCF7, 48 h, read-out: GI; outline: as §1
[33] = tested on: Hs-578T; assay: Growth inhibition of human Hs 578T cells at 10 uM after 48 hrs by SRB assay relative to control; settings: read-out: GI; outline: as §1

SMILES | inhibition of growth at 10 µM [1] [%] | inhibition of growth at 10 µM [2] [%] | inhibition of growth at 10 µM [3] [%] | inhibition of growth at 10 µM [4] [%] | inhibition of growth at 10 µM [5] [%] | inhibition of growth at 10 µM [6] [%] | inhibition of growth at 10 µM [7] [%] | inhibition of growth at 10 µM [8] [%] | inhibition of growth at 10 µM [9] [%] | inhibition of growth at 10 µM [10] [%] | inhibition of growth at 10 µM [11] [%] | inhibition of growth at 10 µM [12] [%] | inhibition of growth at 10 µM [13] [%] | inhibition of growth at 10 µM [14] [%] | inhibition of growth at 10 µM [15] [%] | inhibition of growth at 10 µM [16] [%] | inhibition of growth at 10 µM [17] [%] | inhibition of growth at 10 µM [18] [%] | inhibition of growth at 10 µM [19] [%] | inhibition of growth at 10 µM [20] [%] | other results
COc1cc(NC(=O)c2cccc(-c3cc(=O)c4c(OC)c(OC)c(OC)cc4o3)c2)cc(OC)c1OC | 68.7 | 64 | 72.4 | 99.7 | 62.5 | 75.3 | 51.2 | 30.5 | 55.7 | 25.9 | 51.4 | 69 | 55 | 47.4 | 43.7 | 25.3 | 55.1 | 43.6 | 93.6 | 36.5 | inhibition of growth at 10 µM [21]: 91.7%; inhibition of growth at 10 µM [22]: 47.2%; inhibition of growth at 10 µM [23]: 49.5%; inhibition of growth at 10 µM [24]: 48.2%; inhibition of growth at 10 µM [25]: 59.2%; inhibition of growth at 10 µM [26]: 25.1%; inhibition of growth at 10 µM [27]: 48.9%; inhibition of growth at 10 µM [28]: 59.4%; inhibition of growth at 10 µM [29]: 54.1%; inhibition of growth at 10 µM [30]: 79.1%; inhibition of growth at 10 µM [31]: 45.7%; inhibition of growth at 10 µM [32]: 65.7%; inhibition of growth at 10 µM [33]: 90.8%
COc1cccc(NC(=O)c2cccc(-c3cc(=O)c4c(OC)c(OC)c(OC)cc4o3)c2)c1 | 59.5 | 31.3 | 59.7 | 83 | 40.5 | 58.1 | 36.9 | 19.9 | 31.7 | 12.2 | 39.3 | 49.2 | 29.2 | 22.5 | 17.5 | 10.2 | 37.9 | 15.2 | 18.8 | 26.6 | inhibition of growth at 10 µM [21]: 36.1%; inhibition of growth at 10 µM [22]: 7.62%; inhibition of growth at 10 µM [23]: 37.9%; inhibition of growth at 10 µM [24]: 46.7%; inhibition of growth at 10 µM [25]: 33.4%; inhibition of growth at 10 µM [26]: 37.4%; inhibition of growth at 10 µM [27]: 35.2%; inhibition of growth at 10 µM [28]: 25.3%; inhibition of growth at 10 µM [29]: 37.7%; inhibition of growth at 10 µM [30]: 68.4%; inhibition of growth at 10 µM [31]: 28.2%; inhibition of growth at 10 µM [32]: 12.3%; inhibition of growth at 10 µM [33]: 53.8%
COc1ccccc1NC(=O)c1cccc(-c2cc(=O)c3c(OC)c(OC)c(OC)cc3o2)c1 | 48.3 | 10.1 | 51.2 | 73.7 | 30.6 | 62.5 | 34 | 18.9 | 14.8 | 13.6 | 31.9 | 38.6 | 38.2 | 30.5 | 17.5 | 30.1 | 11 | 22.9 | 22.4 | 24.6 | inhibition of growth at 10 µM [21]: 58.4%; inhibition of growth at 10 µM [22]: -6.14%; inhibition of growth at 10 µM [23]: 46.5%; inhibition of growth at 10 µM [24]: 27.5%; inhibition of growth at 10 µM [25]: 47.5%; inhibition of growth at 10 µM [26]: 19.4%; inhibition of growth at 10 µM [27]: 46.7%; inhibition of growth at 10 µM [28]: 43%; inhibition of growth at 10 µM [29]: 34.6%; inhibition of growth at 10 µM [30]: 69.6%; inhibition of growth at 10 µM [31]: 29.6%; inhibition of growth at 10 µM [32]: 28.4%; inhibition of growth at 10 µM [33]: 60%
